Source: ChEMBL document CHEMBL4014352, “Paying the Price of Desolvation in Solvent-Exposed Protein Pockets: Impact of Distal Solubilizing Groups on Affinity and Binding Thermodynamics in a Series of Thermolysin Inhibitors” (J Med Chem, 2017)
Calls of active or inactive are those of the source.

Legend:
[1] = molecular target: T1, Thermolysin (Bacillus thermoproteolyticus) (UniProt P00800); experiment: Binding affinity to Bacillus thermoproteolyticus thermolysin using PIPES buffer by ITC
T1 sequence (whole entry): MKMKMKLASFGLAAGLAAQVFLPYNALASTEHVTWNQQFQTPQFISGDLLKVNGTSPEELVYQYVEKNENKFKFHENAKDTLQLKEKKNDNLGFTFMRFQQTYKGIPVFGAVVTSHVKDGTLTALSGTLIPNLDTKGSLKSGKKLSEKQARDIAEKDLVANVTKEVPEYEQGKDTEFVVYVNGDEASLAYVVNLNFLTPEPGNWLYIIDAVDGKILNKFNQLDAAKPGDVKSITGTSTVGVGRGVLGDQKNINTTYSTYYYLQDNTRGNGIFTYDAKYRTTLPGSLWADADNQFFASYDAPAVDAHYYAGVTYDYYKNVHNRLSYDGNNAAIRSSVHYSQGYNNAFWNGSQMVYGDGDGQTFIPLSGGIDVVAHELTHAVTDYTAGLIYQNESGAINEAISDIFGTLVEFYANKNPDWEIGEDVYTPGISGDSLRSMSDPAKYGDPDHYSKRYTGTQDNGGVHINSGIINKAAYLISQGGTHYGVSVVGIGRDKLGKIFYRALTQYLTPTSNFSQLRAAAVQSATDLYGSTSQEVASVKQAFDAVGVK
How it was run: (§1)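 Freeze-dried thermolysin was dissolved just before each run in 20 mM buffer (HEPES, PIPES or sodium cacodylate, as in the line), 2 mM CaCl2 and 500 mM NaSCN, pH 7.5. ITC ran at 298 K with 10–15 injections, using either 250 μM protein with 3–3.5 mM ligand or 48 μM protein with 1 mM ligand. Ligand concentrations were corrected for qNMR purity. Each titration was run at least in duplicate.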

[2] = molecular target: T1, Thermolysin (Bacillus thermoproteolyticus); experiment: Binding affinity to Bacillus thermoproteolyticus thermolysin using HEPES buffer by ITC; how it was run: as §1
[3] = molecular target: T1, Thermolysin (Bacillus thermoproteolyticus); experiment: Binding affinity to Bacillus thermoproteolyticus thermolysin using cacodylate buffer by ITC; how it was run: as §1

Measured: Activity

CC(C)C[C@H](NP(=O)(O)CNC(=O)OCc1ccccc1)C(=O)NCN
active: all assays above

CCCNC(=O)[C@H](CC(C)C)NP(=O)(O)CNC(=O)OCc1ccccc1
active: all assays above

CCNC(=O)[C@H](CC(C)C)NP(=O)(O)CNC(=O)OCc1ccccc1
active: all assays above

CC(C)C[C@H](NP(=O)(O)CNC(=O)OCc1ccccc1)C(=O)NCCN
active: all assays above

CC(C)C[C@H](NP(=O)(O)CNC(=O)OCc1ccccc1)C(=O)N[C@@H](CCCCN)C(=O)O
active: all assays above

CC(C)C[C@H](NP(=O)(O)CNC(=O)OCc1ccccc1)C(=O)NCCCCN
active: all assays above

CCC[C@H](NC(=O)[C@H](CC(C)C)NP(=O)(O)CNC(=O)OCc1ccccc1)C(=O)O
active: all assays above

CC(C)C[C@H](NP(=O)(O)CNC(=O)OCc1ccccc1)C(=O)N[C@@H](CCCN)C(=O)O
active: all assays above

CC(C)C[C@H](NP(=O)(O)CNC(=O)OCc1ccccc1)C(=O)N[C@@H](CCN)C(=O)O
active: all assays above

CC[C@H](NC(=O)[C@H](CC(C)C)NP(=O)(O)CNC(=O)OCc1ccccc1)C(=O)O
active: all assays above

CC(C)C[C@H](NP(=O)(O)CNC(=O)OCc1ccccc1)C(=O)NCCCN
active: all assays above

CC(C)C[C@H](NP(=O)(O)CNC(=O)OCc1ccccc1)C(=O)N[C@@H](CN)C(=O)O
active: all assays above
